# Measurements published in ChEMBL document CHEMBL2401723, “Optimization of the electrophile of chloronitrobenzamide leads active against Trypanosoma brucei” (Bioorg Med Chem Lett, 2013).
# Tests used:
# [1] = system: Trypanosoma brucei brucei; test: Antitrypanosomal activity against Trypanosoma brucei brucei assessed as parasite growth inhibition; format: functional, organism-based
# [2] = Permeability of the compound by PAMPA; format: ADME; settings: for Papp: read-out: permeability
# Outline: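 Passive permeability by parallel artificial membrane assay (pION implementation), measured against PBS pH 7.4 sink buffer.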
# [3] = system: Trypanosoma brucei brucei; test: Antitrypanosomal activity against Trypanosoma brucei brucei assessed as parasite growth inhibition after 48 hrs by Cell-Titer Glo assay; format: functional, organism-based
# [4] = system: Trypanosoma brucei rhodesiense; test: Antitrypanosomal activity against wild type Trypanosoma brucei rhodesiense STIB900 assessed as parasite growth inhibition after 48 hrs by Cell-Titer Glo assay; format: functional, organism-based; settings: STIB900, 48 h
# Outline: (§1)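 Parasites exposed to a 10-point threefold dilution series added by pin transfer, lowest final concentration 0.5 nM, final DMSO 0.2%; EC50 from the series, mean of two experiments.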
# [5] = system: Trypanosoma brucei gambiense; test: Antitrypanosomal activity against Trypanosoma brucei gambiense STIB930 assessed as parasite growth inhibition after 48 hrs by Cell-Titer Glo assay; format: functional, organism-based; settings: STIB930, 48 h; outline: as §1
# [6] = system: HEK293; test: Cytotoxicity against HEK293 cells assessed as growth inhibition after 72 hrs by Cell-Titer Glo assay; format: cell-based; settings: Homo sapiens, HEK293, 72 h
# Outline: (§2)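 Human cell lines (Raji Burkitt's lymphoma, BJ immortalized foreskin fibroblast, HEK293 embryonic kidney, HepG2) exposed 72 h to a 10-point threefold dilution series by pin transfer, lowest final 0.5 nM, final DMSO 0.2%; proliferation run in triplicate, EC50 derived.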
# [7] = system: HepG2; test: Cytotoxicity against human HepG2 cells assessed as growth inhibition after 72 hrs by Cell-Titer Glo assay; format: cell-based; settings: HepG2, 72 h; outline: as §2
# [8] = Kinetic solubility in PBS buffer at pH 7.4 after 18 hrs by UV-spectroscopic analysis; format: physicochemical; settings: for solubility kinetic at 18 h: PBS buffer, pH 7.4, read-out: Kinetic_solubility
# [9] = Half life in human liver microsomes; format: ADME, Microsome
# [10] = system: BJ; test: Cytotoxicity against human BJ cells assessed as growth inhibition after 72 hrs by Cell-Titer Glo assay; format: cell-based; outline: as §2
# [11] = Half life in mouse liver microsomes; format: ADME, Microsome
# [12] = system: Raji; test: Cytotoxicity against human Raji cells assessed as growth inhibition after 72 hrs by Cell-Titer Glo assay; format: cell-based; outline: as §2
Structure (SMILES),EC50 [1],Papp [2],EC50 [3],EC50 [4],EC50 [5],EC50 [6],EC50 [7],solubility kinetic at 18 h [8],half-life [9],EC50 [10],half-life [11],EC50 [12],permeability [2],"Kinetic_solubility ([8]; buffer, pH 7.4, 18 h, BLD = below limit of detection)"
Cc1ccc(-c2nc3ccccc3s2)cc1NC(=O)c1cc([N+](=O)[O-])c(N2CCNCC2)cc1Cl,0.027 µM,,,,,,,,,,,,,
Cc1ccc(-c2nc3ccccc3s2)cc1NC(=O)c1cnccc1Cl,,791 ×10⁻⁶ cm/s,0.058 µM,0.055 µM,0.058 µM,> 25 µM,> 25 µM,0.14 µM,3.7 h,> 25 µM,0.58 h,> 25 µM,,
COc1ccc(-c2nc3ccccc3s2)cc1NC(=O)c1cnccc1Cl,,121 ×10⁻⁶ cm/s,0.12 µM,,,> 25 µM,> 25 µM,0.34 µM,,> 25 µM,,13 µM,,
O=C(Nc1cc(-c2nc3ccccc3s2)ccc1F)c1cnccc1Cl,,306 ×10⁻⁶ cm/s,0.18 µM,,,> 25 µM,> 25 µM,0.18 µM,,> 25 µM,,> 25 µM,,
O=C(Nc1ccc(F)c(-c2nc3ccccc3s2)c1)c1cnccc1Cl,,21 ×10⁻⁶ cm/s,0.12 µM,0.018 µM,0.038 µM,> 25 µM,> 25 µM,0.08 µM,> 4 h,> 25 µM,> 4 h,> 25 µM,,
Cc1ccc(-c2nc3ccccc3o2)cc1NC(=O)c1cnccc1Cl,,646 ×10⁻⁶ cm/s,0.18 µM,0.12 µM,0.17 µM,> 25 µM,> 25 µM,0.51 µM,,> 25 µM,,> 25 µM,,
COc1ccc(-c2nc3ccccc3o2)cc1NC(=O)c1cnccc1Cl,,391 ×10⁻⁶ cm/s,0.2 µM,,,> 25 µM,> 25 µM,1.68 µM,,> 25 µM,,> 25 µM,,
O=C(Nc1cc(-c2nc3ccccc3o2)ccc1F)c1cnccc1Cl,,258 ×10⁻⁶ cm/s,0.44 µM,,,> 25 µM,> 25 µM,0.13 µM,,> 25 µM,,> 25 µM,,
O=C(Nc1ccc(F)c(-c2nc3ccccc3o2)c1)c1cnccc1Cl,,305 ×10⁻⁶ cm/s,0.12 µM,0.05 µM,0.12 µM,> 25 µM,> 25 µM,0.67 µM,,> 25 µM,,> 25 µM,,
C=CC(=O)Nc1cccc(-c2nc3ccccc3s2)c1,,797 ×10⁻⁶ cm/s,> 33 µM,,,> 25 µM,> 25 µM,0.18 µM,,> 25 µM,,> 25 µM,,
C/C=C/C(=O)Nc1cccc(-c2nc3ccccc3s2)c1,,,> 33 µM,,,> 25 µM,> 25 µM,0.11 µM,,> 25 µM,,> 25 µM,1640 ×10⁻⁶ cm/s,
C=C(C)C(=O)Nc1cccc(-c2nc3ccccc3s2)c1,,987 ×10⁻⁶ cm/s,> 33 µM,,,> 25 µM,> 25 µM,0.42 µM,,> 25 µM,,> 25 µM,,
O=C(O)/C=C/C(=O)Nc1cccc(-c2nc3ccccc3s2)c1,,4 ×10⁻⁶ cm/s,> 33 µM,,,> 25 µM,> 25 µM,56 µM,,> 25 µM,,> 25 µM,,
CN(C)CCC(=O)Nc1cccc(-c2nc3ccccc3s2)c1,,,> 33 µM,,,> 25 µM,21 µM,56 µM,,> 25 µM,,> 25 µM,2080 ×10⁻⁶ cm/s,
O=C(CCl)Nc1cccc(-c2nc3ccccc3s2)c1,,660 ×10⁻⁶ cm/s,0.12 µM,,,10 µM,16 µM,1 µM,,8.5 µM,,1.7 µM,,
CC(Cl)C(=O)Nc1cccc(-c2nc3ccccc3s2)c1 (stereo not drawn),,769 ×10⁻⁶ cm/s,1.2 µM,,,> 25 µM,> 25 µM,0.83 µM,,> 25 µM,,> 25 µM,,
CC(C)(CCl)C(=O)Nc1cccc(-c2nc3ccccc3s2)c1,,891 ×10⁻⁶ cm/s,> 33 µM,,,> 25 µM,> 25 µM,,,> 25 µM,,> 25 µM,,BLD
O=C(Nc1cccc(-c2nc3ccccc3s2)c1)c1cnccc1Cl,,732 ×10⁻⁶ cm/s,0.3 µM,0.062 µM,0.061 µM,> 25 µM,> 25 µM,0.32 µM,,> 25 µM,,12 µM,,
O=C(Nc1cccc(-c2nc3ccccc3s2)c1)c1cccnc1Cl,,677 ×10⁻⁶ cm/s,25 µM,,,> 25 µM,> 25 µM,0.52 µM,,> 25 µM,,> 25 µM,,
O=C(Nc1cccc(-c2nc3ccccc3s2)c1)c1ccc(Cl)nc1Cl,,104 ×10⁻⁶ cm/s,11 µM,,,> 25 µM,> 25 µM,0.35 µM,,> 25 µM,,> 25 µM,,
O=C(Nc1cccc(-c2nc3ccccc3s2)c1)c1ccnc(Cl)c1,,478 ×10⁻⁶ cm/s,20 µM,,,> 25 µM,> 25 µM,0.74 µM,,> 25 µM,,> 25 µM,,
O=C(Nc1cccc(-c2nc3ccccc3s2)c1)c1ccncc1Cl,,563 ×10⁻⁶ cm/s,24 µM,,,> 25 µM,> 25 µM,0.32 µM,,> 25 µM,,> 25 µM,,
O=C(Nc1cccc(-c2nc3ccccc3s2)c1)c1cc([N+](=O)[O-])cnc1Cl,,42 ×10⁻⁶ cm/s,13 µM,,,> 25 µM,> 25 µM,0.45 µM,,> 25 µM,,8.4 µM,,
O=C(Nc1cccc(-c2nc3ccccc3s2)c1)c1cnc(Cl)s1,,133 ×10⁻⁶ cm/s,18 µM,,,> 25 µM,> 25 µM,0.94 µM,,> 25 µM,,> 25 µM,,
O=C(Nc1ccc(Cl)cc1)c1cc([N+](=O)[O-])ccc1Cl,,536 ×10⁻⁶ cm/s,0.92 µM,,,> 25 µM,> 25 µM,3 µM,,> 25 µM,,> 25 µM,,
